This note sets out measurements from ChEMBL document CHEMBL3272237, “Gliotoxin analogues as inhibitors of reverse transcriptase. 1. Effect of lipophilicity” (J Med Chem, 1978).

Data set [1] can be described thus: Lipophilicity of the compound by reversed-phase HPLC analysis. Conditions: ODS stationary phase, MeOH-H2O (2:1) mobile phase.
For data set [2], the system named is Moloney murine leukemia virus. Kind of data set: Inhibition of Moloney murine leukemia virus reverse transcriptase using [3H-methyl]-dTTP as substrate after 120 mins. Further details: unit not given here. Summed up:
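Enzyme source was Moloney MLV from infected NIH-3T3 cells, gradient-purified, used as whole virus. Mix: 40 mM Tris-HCl pH 7.8, 50 mM NaCl, 2 mM MnCl2, 1.6 mM DTT, 0.0125% Triton X-100, 0.64 mM each dATP/dCTP/dGTP, [methyl-3H]dTTP. Compounds were tested at 4–400 μg/mL (Me2SO up to 4%). Incubation was 37 °C, sampled at 120 min for acid-precipitable counts, mean of three runs. I50 read from %-of-Me2SO-control plot.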

A short description of data set [3]: Lipophilicity of the compound by reversed-phase TLC analysis. Format: physicochemical. The settings on record: RP-TLC on silylated silica plates impregnated with Dow-Corning 704 fluid. The method in brief: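 Silica gel F-254 plates were silanized with 5% (CH3)2SiCl2 in toluene, then impregnated with 5% Dow-Corning 704 fluid in ether. Spots were 1 μL of 3 mg/mL CH2Cl2 solution. Plates were developed in acetone–water 3:1 saturated with the fluid and visualized with 2% aqueous AgNO3. Rm = log(1/Rf − 1), averaged over five determinations.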

Consider `CC12SSC3(C(=O)N1c1ccccc1)N(C2=O)c1ccccc1C3(C)C` (stereo unspecified), for which, in data set [1], the “log k'” value is recorded as -0.1127. Moreover, the log(I50×10^5) in data set [2] stood at 1.69. Moreover, the Rm in data set [3] is 0.2892.
For `CCN1C(=O)C23SSC1(C)C(=O)N2c1ccccc1C3(C)C` (stereo unspecified), the “log k'” value in data set [1] is -0.34. This compound also registered a log(I50×10^5) in data set [2] of 1.89. The compound also came in with a Rm in data set [3] of 0.1636.
Take `CC12SSC3(C(=O)N1Cc1ccccc1)N(C2=O)c1ccccc1C3(C)C` (stereo unspecified): the “log k'” value in data set [1] was 0.0994. In addition, the log(I50×10^5) in data set [2] amounted to 0.574. In addition, the Rm in data set [3] is given as 0.3514.
The like results for `CN1CC(=O)N2c3ccccc3C(C)(C)C2(S)C1=O` (stereo unspecified) were, in that order, -1.067, 2.07 and 0.0132.
The like results for `CCCN1C(=O)C23SSC1(C)C(=O)N2c1ccccc1C3(C)C` (stereo unspecified) were, in that order, -0.0817, 1.06 and 0.2717.
The like results for `CC(C)N1C(=O)C23SSC1(C)C(=O)N2c1ccccc1C3(C)C` (stereo unspecified) were, in that order, -0.1291, 1.93 and 0.2769.
Turning to `CN1C(=O)C23SSC1(c1ccccc1)C(=O)N2c1ccccc1C3(C)C` (stereo unspecified), in data set [1], the “log k'” value was -0.0527. Also, the log(I50×10^5) in data set [2] turned out to be 0.978. In addition, the Rm in data set [3] amounted to 0.3007.
